ChEMBL document CHEMBL3414472, “Synthesis, SAR, and series evolution of novel oxadiazole-containing 5-lipoxygenase activating protein inhibitors: discovery of 2-[4-(3-{(r)-1-[4-(2-amino-pyrimidin-5-yl)-phenyl]-1-cyclopropyl-ethyl}-[1,2,4]oxadiazol-5-yl)-pyrazol-1-yl]-N,N-dimethyl-acetamide (BI 665915)” (J Med Chem, 2015)

How the values were obtained:
[1] = biological target: T1, Leukotriene A-4 hydrolase (Homo sapiens) (UniProt P09960); test: Inhibition of LTA4 hydrolase (unknown origin) at 10 uM relative to control
T1 sequence (whole entry): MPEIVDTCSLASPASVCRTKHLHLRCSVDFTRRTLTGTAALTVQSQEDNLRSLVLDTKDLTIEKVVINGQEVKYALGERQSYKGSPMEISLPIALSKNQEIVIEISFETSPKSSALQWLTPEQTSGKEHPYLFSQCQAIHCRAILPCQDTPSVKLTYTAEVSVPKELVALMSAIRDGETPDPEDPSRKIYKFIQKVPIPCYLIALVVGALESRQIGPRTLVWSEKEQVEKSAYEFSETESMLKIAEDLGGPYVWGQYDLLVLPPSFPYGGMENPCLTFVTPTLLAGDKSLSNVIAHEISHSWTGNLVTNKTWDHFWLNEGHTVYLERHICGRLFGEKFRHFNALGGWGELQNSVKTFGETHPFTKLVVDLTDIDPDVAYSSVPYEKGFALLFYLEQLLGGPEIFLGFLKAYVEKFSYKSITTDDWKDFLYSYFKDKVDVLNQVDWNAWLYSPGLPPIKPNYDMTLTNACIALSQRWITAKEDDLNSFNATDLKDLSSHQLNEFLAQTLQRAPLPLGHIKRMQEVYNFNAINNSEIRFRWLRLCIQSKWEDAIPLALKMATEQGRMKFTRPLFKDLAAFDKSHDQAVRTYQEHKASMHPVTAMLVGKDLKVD

hERG (KCNH2) = hERG (KCNH2) (Homo sapiens, UniProt Q12809); test: Inhibition of human ERG expressed in HEK293 cells assessed as change in tail current at 11 uM by manual patch clamp assay relative to control; type: cell-based; conditions: HEK293 cells that express hERG
hERG (KCNH2), sequence (Q12809 whole entry, the tested form may be a part): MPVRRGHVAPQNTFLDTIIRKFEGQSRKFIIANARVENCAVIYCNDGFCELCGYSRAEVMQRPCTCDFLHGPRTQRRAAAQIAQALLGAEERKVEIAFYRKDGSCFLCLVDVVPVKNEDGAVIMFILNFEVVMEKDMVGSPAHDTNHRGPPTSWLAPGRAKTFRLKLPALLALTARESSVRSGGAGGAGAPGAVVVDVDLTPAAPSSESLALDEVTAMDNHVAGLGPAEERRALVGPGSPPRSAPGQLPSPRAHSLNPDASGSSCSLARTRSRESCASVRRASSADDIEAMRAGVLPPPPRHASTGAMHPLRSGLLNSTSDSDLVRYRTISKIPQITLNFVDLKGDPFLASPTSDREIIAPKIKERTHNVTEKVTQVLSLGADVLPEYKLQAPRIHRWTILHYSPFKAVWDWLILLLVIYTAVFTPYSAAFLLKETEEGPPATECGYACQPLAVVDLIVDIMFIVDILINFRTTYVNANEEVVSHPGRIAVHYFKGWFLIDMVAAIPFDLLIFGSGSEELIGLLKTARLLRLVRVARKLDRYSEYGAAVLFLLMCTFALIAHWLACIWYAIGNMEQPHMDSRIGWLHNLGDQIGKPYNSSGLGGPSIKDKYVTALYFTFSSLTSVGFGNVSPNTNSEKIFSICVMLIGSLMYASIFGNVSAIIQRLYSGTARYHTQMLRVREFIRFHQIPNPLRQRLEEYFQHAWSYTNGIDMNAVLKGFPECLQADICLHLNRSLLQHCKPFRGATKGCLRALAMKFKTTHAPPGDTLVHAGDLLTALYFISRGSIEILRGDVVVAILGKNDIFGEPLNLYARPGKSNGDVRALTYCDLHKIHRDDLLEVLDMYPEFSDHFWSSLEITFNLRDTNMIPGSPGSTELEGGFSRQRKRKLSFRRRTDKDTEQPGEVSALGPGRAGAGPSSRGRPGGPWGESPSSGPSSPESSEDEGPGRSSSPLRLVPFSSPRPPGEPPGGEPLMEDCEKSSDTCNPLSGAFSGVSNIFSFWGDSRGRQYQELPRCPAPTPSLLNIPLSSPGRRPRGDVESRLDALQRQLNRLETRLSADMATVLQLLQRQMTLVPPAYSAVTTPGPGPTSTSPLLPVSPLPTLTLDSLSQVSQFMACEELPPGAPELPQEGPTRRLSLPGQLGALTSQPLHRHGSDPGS
Procedure, shortened: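 Whole-cell manual patch clamp on HEK293 cells stably expressing human ERG, at room temperature (20-22 °C) in a perfusion chamber. Change in hERG tail current amplitude during the hyperpolarizing step measured with escalating compound concentrations.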

Rattus norvegicus = test: Clearance in rat at 1 mg/kg, iv and 10 mg/kg, po relative to hepatic blood flow; type: ADME, organism-based, Liver; conditions: in vivo
Procedure, shortened: (§1)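 iv 1 mg/kg in 70 % PEG; po 10 mg/kg as suspension in 0.5 % methyl cellulose/0.015 % Tween. Blood sampled at 11 timepoints (0, 5, 15, 30 min, 1, 2, 4, 6, 8, 12, 24 h) per dose; mean of n = 3. Clearance expressed as percent of hepatic blood flow.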

Mus musculus [2] = test: In vivo inhibition of FLAP in C57BL/6 mouse assessed as LTB4 production in calcimycin-stimulated whole blood at 1 mg/kg, po after 2 hrs by ELISA (reference value: 100 +/- 13.3%); type: functional; set-up: scale not given: the % may be the effect or the level left
[3] = biological target: T2, Arachidonate 5-lipoxygenase-activating protein (Mus musculus, UniProt P30355); test: Inhibition of FLAP in calcimycin-stimulated mouse whole blood assessed as inhibition of LTB4 synthesis preincubated for 15 mins followed by calcimycin stimulation measured after 30 mins
T2 sequence (P30355 whole entry): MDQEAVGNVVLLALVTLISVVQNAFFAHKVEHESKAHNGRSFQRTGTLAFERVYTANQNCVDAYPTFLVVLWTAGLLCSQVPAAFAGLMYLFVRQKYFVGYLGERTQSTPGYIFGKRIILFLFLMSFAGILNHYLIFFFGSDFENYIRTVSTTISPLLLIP
Procedure, shortened: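 Mouse whole blood run by the same protocol as the human whole blood LTB4 assay (compound 15 min at 37 °C, 100 µM final calcimycin 30 min, HTRF LTB4 read-out). Geometric mean (n ≥ 3) of duplicate 8-point curves.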

Mus musculus [4] = test: In vivo inhibition of FLAP in C57BL/6 mouse assessed as LTB4 production in calcimycin-stimulated whole blood at 10 mg/kg, po after 2 hrs by ELISA (reference value: 100 +/- 13.3%); type: functional; set-up: scale not given: the % may be the effect or the level left
[5] = Oral bioavailability in cynomolgus monkey at 10 mg/kg; type: ADME, organism-based, Macaca fascicularis; conditions: in vivo; procedure, shortened: as §1
[6] = Oral bioavailability in dog at 10 mg/kg; type: ADME, organism-based, Canis lupus familiaris; conditions: in vivo; procedure, shortened: as §1
[7] = biological target: T3, Arachidonate 5-lipoxygenase-activating protein (Homo sapiens, UniProt P20292); test: Displacement of [125I]-L-691831 from human FLAP expressed in insect SF9 cell membranes after 2 hrs by Topcount analysis
T3 sequence (P20292 whole entry): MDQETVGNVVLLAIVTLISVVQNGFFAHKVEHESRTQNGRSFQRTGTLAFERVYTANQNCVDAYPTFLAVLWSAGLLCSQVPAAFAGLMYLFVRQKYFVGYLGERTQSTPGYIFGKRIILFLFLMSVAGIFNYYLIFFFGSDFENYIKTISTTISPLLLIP

[8] = Metabolic stability in human liver microsomes at 1 uM preincubated for 10 mins followed by NADPH addition measured over 60 mins by LC/MS analysis relative to hepatic blood flow; type: ADME; conditions: read-out: Stability
Procedure, shortened: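 Human liver microsomes (1 mg/mL protein) with test compound at 1 µM, preincubated 10 min at 37 °C before adding NADPH. Remaining compound followed over a 0–60 min time course, as duplicate 8-timepoint curves. The slope of ln(% remaining) against time gives clearance, expressed as percent of hepatic blood flow.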

[9] = biological target: T4, Leukotriene B4 receptor 2 (Homo sapiens) (UniProt Q9NPC1); test: Inhibition of BLT2 (unknown origin) at 10 uM relative to control
T4 sequence (whole entry): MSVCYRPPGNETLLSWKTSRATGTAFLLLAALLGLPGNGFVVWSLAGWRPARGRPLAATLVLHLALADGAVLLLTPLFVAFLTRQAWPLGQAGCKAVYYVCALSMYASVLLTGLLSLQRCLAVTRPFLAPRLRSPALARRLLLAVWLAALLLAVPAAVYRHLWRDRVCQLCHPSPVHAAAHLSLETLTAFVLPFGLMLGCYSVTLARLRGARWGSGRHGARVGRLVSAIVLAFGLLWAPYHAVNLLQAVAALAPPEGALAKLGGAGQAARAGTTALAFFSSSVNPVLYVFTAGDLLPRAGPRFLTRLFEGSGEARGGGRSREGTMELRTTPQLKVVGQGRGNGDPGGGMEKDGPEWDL

Cytochrome P450 3A4 = Cytochrome P450 3A4 (Homo sapiens, UniProt P08684); test: Time-dependent inhibition of CYP3A4 in human liver microsomes using midazolam as substrate up to 100 uM by LC/MS/MS analysis; type: ADME
Cytochrome P450 3A4, sequence (P08684 whole entry): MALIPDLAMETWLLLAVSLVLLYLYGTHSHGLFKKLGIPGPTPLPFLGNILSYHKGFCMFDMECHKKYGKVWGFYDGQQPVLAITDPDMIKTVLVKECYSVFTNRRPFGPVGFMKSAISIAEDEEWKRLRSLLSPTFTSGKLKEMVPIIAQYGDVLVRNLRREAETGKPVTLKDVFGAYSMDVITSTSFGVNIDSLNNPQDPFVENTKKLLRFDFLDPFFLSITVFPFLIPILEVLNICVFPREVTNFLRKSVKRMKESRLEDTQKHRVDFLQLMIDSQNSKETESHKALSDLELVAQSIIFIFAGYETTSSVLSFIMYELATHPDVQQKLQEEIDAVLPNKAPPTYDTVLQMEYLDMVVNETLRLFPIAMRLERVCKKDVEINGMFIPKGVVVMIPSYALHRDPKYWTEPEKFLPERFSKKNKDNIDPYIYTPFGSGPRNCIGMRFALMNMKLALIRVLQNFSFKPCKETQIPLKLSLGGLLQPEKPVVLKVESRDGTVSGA
Procedure, shortened: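 Primary incubation: 0.1 mg/ml human liver microsomes, 100 mM phosphate pH 7.4, 1 mM NADPH, 37 °C, compound 0 to 100 µM (7 concentrations). Aliquots taken at 0, 1, 3, 5, 15, 30 min into secondary incubation with 15 µM midazolam and 1 mM NADPH, quenched after 8 min; 1'-hydroxymidazolam measured by LC/MS/MS against a d4 internal standard.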

[10] = biological target: Prostaglandin G/H synthase 1 (Homo sapiens) (UniProt P23219); test: Inhibition of cyclooxygenase-1 (unknown origin) at 10 uM relative to control
Prostaglandin G/H synthase 1 (Homo sapiens), sequence (P23219 whole entry): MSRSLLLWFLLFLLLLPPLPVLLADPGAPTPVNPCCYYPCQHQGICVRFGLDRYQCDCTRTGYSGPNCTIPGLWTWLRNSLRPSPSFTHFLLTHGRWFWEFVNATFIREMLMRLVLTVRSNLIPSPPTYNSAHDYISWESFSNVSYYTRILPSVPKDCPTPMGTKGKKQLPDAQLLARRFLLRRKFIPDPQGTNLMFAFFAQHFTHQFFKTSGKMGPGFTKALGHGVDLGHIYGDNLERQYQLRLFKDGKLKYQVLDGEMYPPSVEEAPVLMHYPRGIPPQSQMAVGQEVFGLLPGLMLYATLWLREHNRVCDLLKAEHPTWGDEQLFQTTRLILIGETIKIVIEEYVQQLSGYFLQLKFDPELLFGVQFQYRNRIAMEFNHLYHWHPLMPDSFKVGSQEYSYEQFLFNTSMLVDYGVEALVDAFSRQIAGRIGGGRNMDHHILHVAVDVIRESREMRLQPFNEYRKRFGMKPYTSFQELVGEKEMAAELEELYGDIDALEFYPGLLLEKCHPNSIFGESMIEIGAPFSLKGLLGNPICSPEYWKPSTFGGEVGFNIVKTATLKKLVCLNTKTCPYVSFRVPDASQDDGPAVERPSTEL

inhibition [1]: < 50%
CL (Rattus norvegicus): 7%
IC50 [3]: 4800 nM
bioavailability [5]: 45%
bioavailability [6]: 58%
IC50 [7]: 1.7 nM
hepatic extraction ratio at 1 h, 1 µM [8]: 0.33
inhibition [9]: < 50%
TDI (Cytochrome P450 3A4): Not Active
inhibition [10]: < 50%
SMILES: CN(C)C(=O)Cn1cc(-c2nc([C@@](C)(c3ccc(-c4cnc(N)nc4)cc3)C3CC3)no2)cn1 [BI 665915]
inhibition at 11 µM (hERG (KCNH2)): 11%
Activity (Mus musculus [2]): 110.6%
Activity (Mus musculus [4]): 35.2%
